Measured values as given in ChEMBL document CHEMBL3124849, “Total synthesis of burkholdacs A and B and 5,6,20-tri-epi-burkholdac A: HDAC inhibition and antiproliferative activity” (Eur J Med Chem, 2014).

Legend:
[1] = Selectivity index, ratio of IC50 for mouse HDAC6 to IC50 for human HDAC1
Summary of the method: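 Ratio of HDAC6 IC50 to HDAC1 IC50. Both enzymes were FLAG-immunopurified from transfected 293T cells: human HDAC1 and mouse HDAC6. Each was assayed on Ac-KGLGK(Ac)-MCA with 100 µM DTT at 37 °C for 30 min, developed with trypsin, and AMC read by fluorescence. IC50s are means of ≥3 curves.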

[2] = Cytotoxicity against human BSY1 cells by SRB assay; format: functional; details: BSY-1
Summary of the method: (§1)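 Tested at the Japanese Foundation for Cancer Research panel of 39 human cancer cell lines. Five concentrations per compound, spanning 10^-10 to 10^-6 M or 10^-8 to 10^-4 M. Growth measured by sulforhodamine B colorimetry. GI50 is the concentration giving 50% growth inhibition relative to control.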

LOX IMVI = assay: Cytotoxicity against human LOXIMVI cells by SRB assay; format: functional; summary of the method: as §1
[3] = Cytotoxicity against human OVCAR5 cells by SRB assay; format: functional; details: OVCAR-5; summary of the method: as §1
HT-29 = assay: Cytotoxicity against human HT-29 cells by SRB assay; format: functional; summary of the method: as §1
HCC 2998 = assay: Cytotoxicity against human HCC2998 cells by SRB assay; format: functional; summary of the method: as §1
HCT-116 = assay: Cytotoxicity against human HCT116 cells by SRB assay; format: functional; summary of the method: as §1
[4] = Cytotoxicity against human HBC5 cells by SRB assay; format: functional; summary of the method: as §1
MCF7 = assay: Cytotoxicity against human MCF7 cells by SRB assay; format: functional; summary of the method: as §1
A549 = assay: Cytotoxicity against human A549 cells by SRB assay; format: functional; summary of the method: as §1
St-4 = assay: Cytotoxicity against human St-4 cells by SRB assay; format: functional; summary of the method: as §1
MDA-MB-231 = assay: Cytotoxicity against human MDA-MB-231 cells by SRB assay; format: functional; summary of the method: as §1
KM12 = assay: Cytotoxicity against human KM12 cells by SRB assay; format: functional; summary of the method: as §1
SK-OV-3 = assay: Cytotoxicity against human SKOV3 cells by SRB assay; format: functional; summary of the method: as §1
[5] = Cytotoxicity against human OVCAR4 cells by SRB assay; format: functional; details: OVCAR-4; summary of the method: as §1
OVCAR-3 = assay: Cytotoxicity against human OVCAR3 cells by SRB assay; format: functional; summary of the method: as §1
NCI-H460 = assay: Cytotoxicity against human NCI-H460 cells by SRB assay; format: functional; summary of the method: as §1
[6] = Cytotoxicity against human DMS273 cells by SRB assay; format: functional; details: DMS-273; summary of the method: as §1
[7] = Cytotoxicity against human RXF631L cells by SRB assay; format: functional; details: RXF 631; summary of the method: as §1
[8] = Cytotoxicity against human SNB78 cells by SRB assay; format: functional; details: SNB-78; summary of the method: as §1
OVCAR-8 = assay: Cytotoxicity against human OVCAR8 cells by SRB assay; format: functional; summary of the method: as §1
SF-539 = assay: Cytotoxicity against human SF539 cells by SRB assay; format: functional; summary of the method: as §1
[9] = Cytotoxicity against human MKN1 cells by SRB assay; format: functional; details: MKN-1; summary of the method: as §1
[10] = Cytotoxicity against human MKN74 cells by SRB assay; format: functional; details: MKN-74; summary of the method: as §1
Histone deacetylase 1 [11] = biological target: T1, Histone deacetylase 1 (Homo sapiens, UniProt Q13547); assay: Inhibition of human HDAC1 expressed in human 293T cells using Ac-KGLGK(Ac)-MCA as substrate after 30 mins by fluorescence assay
T1 sequence (Q13547 whole entry): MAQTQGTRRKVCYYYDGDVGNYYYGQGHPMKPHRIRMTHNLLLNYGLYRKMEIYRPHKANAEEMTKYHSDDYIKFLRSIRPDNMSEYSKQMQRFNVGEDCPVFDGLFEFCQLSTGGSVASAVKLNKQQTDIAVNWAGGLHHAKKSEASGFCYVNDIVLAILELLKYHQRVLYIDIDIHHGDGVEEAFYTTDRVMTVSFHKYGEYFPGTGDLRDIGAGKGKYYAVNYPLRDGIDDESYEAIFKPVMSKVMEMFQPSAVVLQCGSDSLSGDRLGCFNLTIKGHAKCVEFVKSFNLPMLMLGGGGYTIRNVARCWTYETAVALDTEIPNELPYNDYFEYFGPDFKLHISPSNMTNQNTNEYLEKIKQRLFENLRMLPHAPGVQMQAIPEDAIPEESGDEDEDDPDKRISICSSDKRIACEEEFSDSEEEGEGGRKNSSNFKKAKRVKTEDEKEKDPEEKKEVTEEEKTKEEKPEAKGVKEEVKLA

PC-3 = assay: Cytotoxicity against human PC3 cells by SRB assay; format: functional; summary of the method: as §1
[12] = Cytotoxicity against human MKN7 cells by SRB assay; format: functional; details: MKN-7; summary of the method: as §1
NCI-H23 = assay: Cytotoxicity against human NCI-H23 cells by SRB assay; format: functional; summary of the method: as §1
[13] = Cytotoxicity against human DMS114 cells by SRB assay; format: functional; details: DMS-114; summary of the method: as §1
SF-295 = assay: Cytotoxicity against human SF295 cells by SRB assay; format: functional; summary of the method: as §1
DU-145 = assay: Cytotoxicity against human DU145 cells by SRB assay; format: functional; summary of the method: as §1
SNB-75 = assay: Cytotoxicity against human SNB75 cells by SRB assay; format: functional; summary of the method: as §1
Histone deacetylase 1 [14] = biological target: T1, Histone deacetylase 1; assay: Ratio of FK228 IC50 to compound IC50 for human HDAC1 expressed in human 293T cells; format: cell-based
Summary of the method: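 FLAG-tagged human HDAC1 was expressed transiently in 293T cells (pcDNA3-HDAC1), immunoprecipitated with anti-FLAG M2 and eluted with FLAG peptide. Enzyme was incubated with 2 mM stock Ac-KGLGK(Ac)-MCA in 20 mM Tris-HCl pH 8.0, 150 mM NaCl, 10% glycerol, 100 μM DTT, for 30 min at 37 °C. Trypsin then released AMC, read by fluorescence. IC50 is the mean of ≥3 dose-response curves; FK228 reference run alongside.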

U-251 = assay: Cytotoxicity against human U251 cells by SRB assay; format: functional; summary of the method: as §1
SF-268 = assay: Cytotoxicity against human SF268 cells by SRB assay; format: functional; summary of the method: as §1
[15] = Cytotoxicity against human MKN45 cells by SRB assay; format: functional; details: MKN-45; summary of the method: as §1
[16] = Cytotoxicity against human HBC4 cells by SRB assay; format: functional; summary of the method: as §1
NCI-H226 = assay: Cytotoxicity against human NCI-H226 cells by SRB assay; format: functional; summary of the method: as §1
[17] = biological target: T2, Protein deacetylase HDAC6 (Mus musculus, UniProt Q9Z2V5); assay: Inhibition of mouse HDAC6 expressed in human 293T cells using Ac-KGLGK(Ac)-MCA as substrate after 30 mins by fluorescence assay; format: cell-based
T2 sequence (Q9Z2V5 whole entry): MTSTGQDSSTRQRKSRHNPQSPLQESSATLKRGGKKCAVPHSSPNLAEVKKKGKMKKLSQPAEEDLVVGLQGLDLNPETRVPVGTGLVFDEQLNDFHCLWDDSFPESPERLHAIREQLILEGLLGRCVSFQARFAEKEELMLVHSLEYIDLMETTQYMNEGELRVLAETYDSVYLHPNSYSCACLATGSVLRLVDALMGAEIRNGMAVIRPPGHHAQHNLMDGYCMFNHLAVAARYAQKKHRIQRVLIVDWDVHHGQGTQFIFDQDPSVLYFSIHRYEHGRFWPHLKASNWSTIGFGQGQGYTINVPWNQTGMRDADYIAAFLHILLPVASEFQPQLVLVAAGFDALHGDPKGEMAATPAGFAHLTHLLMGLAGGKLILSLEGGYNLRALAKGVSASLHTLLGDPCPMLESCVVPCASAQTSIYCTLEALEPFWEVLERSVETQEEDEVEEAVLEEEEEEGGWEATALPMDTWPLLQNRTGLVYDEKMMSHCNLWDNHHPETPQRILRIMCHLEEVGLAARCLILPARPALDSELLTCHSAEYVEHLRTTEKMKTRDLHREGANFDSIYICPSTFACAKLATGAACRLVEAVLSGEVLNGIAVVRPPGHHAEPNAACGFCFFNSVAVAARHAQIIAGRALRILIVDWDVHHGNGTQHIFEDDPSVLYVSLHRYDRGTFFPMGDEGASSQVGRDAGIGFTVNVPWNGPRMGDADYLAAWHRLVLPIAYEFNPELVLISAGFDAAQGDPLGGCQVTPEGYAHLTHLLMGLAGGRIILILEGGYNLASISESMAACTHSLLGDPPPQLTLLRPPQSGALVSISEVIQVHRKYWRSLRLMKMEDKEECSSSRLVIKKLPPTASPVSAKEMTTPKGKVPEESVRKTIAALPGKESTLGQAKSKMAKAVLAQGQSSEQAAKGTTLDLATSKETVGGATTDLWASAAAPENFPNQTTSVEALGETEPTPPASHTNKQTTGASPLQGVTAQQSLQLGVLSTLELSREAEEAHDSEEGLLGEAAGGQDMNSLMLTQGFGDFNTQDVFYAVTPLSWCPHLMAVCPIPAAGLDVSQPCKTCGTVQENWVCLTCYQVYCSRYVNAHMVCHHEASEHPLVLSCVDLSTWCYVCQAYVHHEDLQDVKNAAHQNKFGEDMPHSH

[18] = Cytotoxicity against human MKN28 cells by SRB assay; format: functional; details: MKN-28; summary of the method: as §1
HCT-15 = assay: Cytotoxicity against human HCT15 cells by SRB assay; format: functional; summary of the method: as §1
ACHN = assay: Cytotoxicity against human ACHN cells by SRB assay; format: functional; summary of the method: as §1
NCI-H522 = assay: Cytotoxicity against human NCI-H522 cells by SRB assay; format: functional; summary of the method: as §1

## CC(C)[C@H]1NC(=O)[C@H]2CSSCC/C=C/[C@H](CC(=O)N[C@H](C)C(=O)N2)OC(=O)C[C@@H]1O
[1]
  Ratio IC50: 485

## CC[C@H](C)[C@H]1NC(=O)[C@H]2CSSCC/C=C/[C@H](CC(=O)N[C@H](CCSC)C(=O)N2)OC(=O)C[C@@H]1O [THAILANDEPSIN A]
[2]
  GI50: 5 nM
LOX IMVI
  GI50: 2.5 nM
[3]
  GI50: 1.6 nM
HT-29
  GI50: 0.74 nM
HCC 2998
  GI50: 2.6 nM
HCT-116
  GI50: 0.51 nM
[1]
  Ratio IC50: 992
[4]
  GI50: 2.3 nM
MCF7
  GI50: 2.8 nM
A549
  GI50: 0.85 nM
St-4
  GI50: 1.1 nM
MDA-MB-231
  GI50: 2.6 nM
KM12
  GI50: 3.6 nM
SK-OV-3
  GI50: 1.9 nM
[5]
  GI50: 5 nM
OVCAR-3
  GI50: 2.8 nM
NCI-H460
  GI50: 0.53 nM
[6]
  GI50: 2.7 nM
[7]
  GI50: 2.3 nM
[8]
  GI50: 11 nM
OVCAR-8
  GI50: 0.72 nM
SF-539
  GI50: 0.7 nM
[9]
  GI50: 2.5 nM
[10]
  GI50: 2.9 nM
Histone deacetylase 1 [11]
  IC50: 1 nM
PC-3
  GI50: 8.3 nM
[12]
  GI50: 10 nM
NCI-H23
  GI50: 3.3 nM
[13]
  GI50: 3.2 nM
SF-295
  GI50: 2.3 nM
DU-145
  GI50: 3.1 nM
SNB-75
  GI50: 1.4 nM
Histone deacetylase 1 [14]
  Ratio IC50: 3
U-251
  GI50: 4.4 nM
SF-268
  GI50: 4.1 nM
[15]
  GI50: 14 nM
[16]
  GI50: 3.8 nM
NCI-H226
  GI50: 2.7 nM
[17]
  IC50: 992 nM
[18]
  GI50: 16 nM
HCT-15
  GI50: 100 nM
ACHN
  GI50: 6.6 nM
NCI-H522
  GI50: 0.42 nM

## CSCC[C@H]1NC(=O)C[C@H]2/C=C/CCSSC[C@@H](NC1=O)C(=O)N[C@H](C(C)C)[C@@H](O)CC(=O)O2
[2]
  GI50: 4 nM
LOX IMVI
  GI50: 0.5 nM
[3]
  GI50: 1 nM
HT-29
  GI50: 0.65 nM
HCC 2998
  GI50: 0.67 nM
HCT-116
  GI50: 0.51 nM
[1]
  Ratio IC50: 1640
[4]
  GI50: 7.8 nM
MCF7
  GI50: 2 nM
A549
  GI50: 0.57 nM
St-4
  GI50: 8.1 nM
MDA-MB-231
  GI50: 1.8 nM
KM12
  GI50: 0.76 nM
SK-OV-3
  GI50: 0.78 nM
[5]
  GI50: 5.8 nM
OVCAR-3
  GI50: 2.2 nM
NCI-H460
  GI50: 0.91 nM
[6]
  GI50: 3 nM
[7]
  GI50: 1.3 nM
[8]
  GI50: 460 nM
OVCAR-8
  GI50: 0.68 nM
SF-539
  GI50: 0.72 nM
[9]
  GI50: 0.67 nM
[10]
  GI50: 1.8 nM
Histone deacetylase 1 [11]
  IC50: 1.2 nM
PC-3
  GI50: 4.4 nM
[12]
  GI50: 4.1 nM
NCI-H23
  GI50: 0.64 nM
[13]
  GI50: 0.97 nM
SF-295
  GI50: 3 nM
DU-145
  GI50: 0.82 nM
SNB-75
  GI50: 3.6 nM
Histone deacetylase 1 [14]
  Ratio IC50: 3
U-251
  GI50: 2.2 nM
SF-268
  GI50: 1.8 nM
[15]
  GI50: 7.6 nM
[16]
  GI50: 3 nM
NCI-H226
  GI50: 0.47 nM
[17]
  IC50: 1970 nM
[18]
  GI50: 8.5 nM
HCT-15
  GI50: 300 nM
ACHN
  GI50: 3.4 nM
NCI-H522
  GI50: 0.2 nM
